Experimental data reported in ChEMBL document CHEMBL4270646, “Novel antimalarial chloroquine- and primaquine-quinoxaline 1,4-di-N-oxide hybrids: Design, synthesis, Plasmodium life cycle stage profile, and preliminary toxicity studies” (Eur J Med Chem, 2018).

Key:
[1] = Selectivity index, ratio of CC50 for human HepG2 cells to IC50 for multidrug-resistant Plasmodium falciparum […]; format: toxicity; conditions: read-out: Ratio CC50/IC50
How it was run: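 Selectivity index = HepG2 CC50 / FCR-3 IC50. CC50 from MTT assay after 48 h exposure, A550. IC50 from 48 h Hoechst 33342 flow-cytometry assay.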

Mus musculus [2] = test: Induction of alanine transferase level in BALB/c mouse at 300 to 500 mg/kg, po administered as single dose measured at day 14 (reference value: 34 to 78 U/L); format: organism-based; conditions: in vivo
How it was run: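 BALB/c female mice (6-8 weeks, 20-23 g), groups of three, given one oral dose of 300 or 500 mg/kg; DMSO 100% vehicle for controls. Observed 4 h after dosing, then daily for 14 days. Euthanized on day 14 or on signs of suffering. Blood biochemistry, including alanine transferase, compared with the range in untreated mice.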

[3] = Genotoxicity in Salmonella typhimurium TA1535 harboring pSK1002 assessed as bacterial survival at 0.001 to 0.063 mg/ml after 4 hrs in presence of Sprague-Dawley rat liver S9 fraction by SOS/umu assay relative to control; format: toxicity, organism-based; conditions: salmonella enterica subsp. enterica serovar typhimurium; read-out: Survival
How it was run: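 Log-phase S. typhimurium TA1535/pSK1002 (OD600 0.15–0.4) exposed for 4 h at 37°C with shaking, with 10% rat S9 mix or PBS. Eleven twofold dilutions tested from 1 mg/mL final; DMSO as solvent control. A600 read. Survival expressed as % of negative-control A600.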

Plasmodium yoelii [4] = test: Antiplasmodial activity against Plasmodium yoelii 17XNL sporozoites infected in BALB/c mouse assessed as parasite burden at 100 mg/kg, po measured at day 4 by […] (reference value: 0.06%); format: functional
How it was run: (§1)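 BALB/c mice (6-8 weeks, 20-23 g), n=4 per hybrid group and n=5 per control. Dosed orally at 100 mg/kg (100 µL) on days -1, 0, +1 and +2. Vehicle was DMSO 100%; primaquine diphosphate given at 30 mg/kg daily. On day 0, 5 x 10^3 cryopreserved P. yoelii 17XNL sporozoites injected i.v. Parasitaemia read by Giemsa smear and SYBR Green flow cytometry. Groups compared by Kruskal-Wallis test.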

Mus musculus [5] = test: Acute toxicity in BALB/c mouse assessed as effect on blood urea nitrogen level at 300 to 500 mg/kg, po administered as single dose measured at day 14; format: organism-based; conditions: in vivo
Plasmodium yoelii [6] = test: Antiplasmodial activity against GFP-harboring Plasmodium yoelii sporozoites infected in human HepG2 cells expressing CD81 assessed as reduction in parasite growth treated every 24 hrs by DAPI staining-based fluorescence microscopic analysis; format: functional, organism-based; conditions: HepG2, 24 h
How it was run: (§2)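 Collagen-coated wells seeded with HepG2 (P. berghei), HepG2-CD81 (P. yoelii) or primary human hepatocytes (P. falciparum). Sporozoites added: 5×10^3 to 1×10^4 per well to the cell lines, 2.5×10^4 per well to hepatocytes. Compounds given at infection: top 10 µg/mL plus seven serial dilutions, renewed at 3 h and then every 24 h. Cultures grown 40 h (cell lines) or 8 days (hepatocytes) at 37°C. Methanol-fixed, HSP70 immunolabelled, DAPI counterstained. IC50 from logistic regression; triplicate.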

Mus musculus [7] = test: Acute toxicity in BALB/c mouse assessed as appearance of bright hair without erection at 300 to 500 mg/kg, po administered as single dose measured every day for 14 days; format: organism-based; conditions: in vivo, 336 h
How it was run: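 Female BALB/c mice, 6-8 weeks old, 20-23 g, in groups of three. Single oral dose of 300 or 500 mg/kg; vehicle DMSO 100% given to controls. Mice watched for signs of toxicity for 4 h after dosing. Physical appearance, injury, pain and illness recorded daily for 14 days. Euthanasia in a CO2 chamber on day 14 or earlier if suffering.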

Plasmodium berghei [8] = test: Antiplasmodial activity against GFP-harboring Plasmodium berghei sporozoites infected in human HepG2 cells assessed as reduction in parasite growth treated every 24 hrs by DAPI staining-based fluorescence microscopic analysis; format: functional, organism-based; conditions: HepG2, 24 h; how it was run: as §2
[9] = Cytotoxicity against human primary hepatocytes assessed as reduction in cell viability after 48 hrs by MTT assay; format: cell-based, Hepatocyte
How it was run: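 Cells seeded at 2 × 10^5 per well and allowed 24 h at 37°C, 5% CO2 to form a monolayer. Dilutions added in triplicate and incubated 48 h. MTT (2 mg/mL) then added for 4 h, followed by DMSO for 20 min at room temperature. Absorbance read at 550 nm; DMSO diluent and untreated cells served as negative controls. CC50 derived from the curve.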

Plasmodium yoelii [10] = test: Antiplasmodial activity against Plasmodium yoelii 17XNL sporozoites infected in BALB/c mouse assessed as pre-patent time period of parasitaemia at 100 mg/kg, po measured at day 4 by […]; format: functional; how it was run: as §1
Plasmodium berghei [11] = test: (§3) Antiplasmodial activity against GFP-expressing gametocytes of Plasmodium berghei sporozoites in Anopheles stephensi mosquitoes feeded on blood from infected Swiss mouse assessed as reduction in mosquito infection at 100 mg/kg, ip pretreated for 1.5 hrs followed by blood feeding of mosquito and measured at 8 days post mosquitoes infection by fluorescence microscopic method relative to control; format: functional; set-up: scale not given: the % may be the effect or the level left
How it was run: (§4)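 Swiss mice (female, 6 weeks) infected i.p. with PbGFP-infected red cells (200 µL, 3000 parasites/µL). Gametocytes monitored 4 days by Giemsa smear and exflagellation. Hybrid given i.p. at 100 mg/kg in DMSO 1.5 h before A. stephensi fed 1 h on mice with 1% gametocytes. Controls were untreated and DMSO-treated mice. Thirty mosquitoes per group dissected after 8 days. Midgut oocysts counted by fluorescence microscopy against control mosquitoes taken as 100%.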

Mus musculus [12] = test: Acute toxicity in BALB/c mouse assessed as effect on total bilirubin level at 300 to 500 mg/kg, po administered as single dose measured at day 14; format: organism-based; conditions: in vivo
[13] = Selectivity index, ratio of CC50 for human HepG2 cells to IC50 for GFP-expressing Plasmodium berghei sporozoites; format: toxicity; conditions: read-out: Ratio CC50/IC50
How it was run: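 Selectivity index = CC50 (matching cell) / IC50 (matching parasite). Cell–parasite pairs: HepG2-CD81 with P. yoelii, HepG2 with P. berghei, human hepatocytes with P. falciparum.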

[14] = Genotoxicity in Salmonella typhimurium TA1535 harboring pSK1002 assessed as umu gene induction at 0.001 to 0.063 mg/ml after 4 hrs in presence of Sprague-Dawley rat liver S9 fraction by beta-galactosidase reporter gene assay relative to control; format: toxicity, organism-based; conditions: salmonella enterica subsp. enterica serovar typhimurium; read-out: FC
How it was run: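 SOS/umu test, 4 h at 37°C, with S9 mix or PBS. Positive controls 4-NQO (2.5 µg/mL final, no S9) and 2-AA (0.0125 mg/mL final, with S9). Aliquots incubated with ONPG 0.9 mg/mL in B-buffer for 30 min at 28°C, then stopped with 1 M Na2CO3. Activity calculated as A420/A600. Induction factor is the ratio to the DMSO control; genotoxic if ≥2 at ≥80% survival.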

Plasmodium yoelii [15] = test: Antiplasmodial activity against Plasmodium yoelii 17XNL sporozoites infected in BALB/c mouse assessed as incident of decrease in peripheral blood parasite levels at 100 mg/kg, po measured at day 1 by […] relative to control; format: functional; set-up: scale not given: the % may be the effect or the level left; how it was run: as §1
Plasmodium berghei [16] = test: as §3, with “reduction in number of oocysts in mosquito midgut” for “reduction in mosquito infection”, “in mosquito midgut at 100” for “in mosquito infection at 100”; format: functional; set-up: scale not given: the % may be the effect or the level left; how it was run: as §4

COc1cc(NC(C)CCCNC(=O)c2c(C)[n+]([O-])c3ccccc3[n+]2[O-])c2ncccc2c1 (stereo unspecified)
selectivity ratio [1]: 0.58
Activity (Mus musculus [2]): 82 U/L
viability at 4 h [3]: > 80%
Activity (Plasmodium yoelii [4]): 0%
Activity (Mus musculus [5]): Non-Toxic
IC50 (Plasmodium yoelii [6]): 1.39 µM
Activity (Mus musculus [7]): Non-Toxic
IC50 (Plasmodium berghei [8]): 5.19 µM
CC50 at 48 h [9]: > 213 µM
Time (Plasmodium yoelii [10]): 24 h
Activity (Plasmodium berghei [11]): 20%
Activity (Mus musculus [12]): Non-Toxic
selectivity ratio [13]: 7.59
fold induction at 4 h [14]: < 2
Activity (Plasmodium yoelii [15]): 25%
Activity (Plasmodium berghei [16]): 92%
